Each structure is given as a SMILES string.

In this test the target is T1, Nitric oxide synthase, inducible (Mus musculus, UniProt P29477).
T1 sequence (P29477 whole entry): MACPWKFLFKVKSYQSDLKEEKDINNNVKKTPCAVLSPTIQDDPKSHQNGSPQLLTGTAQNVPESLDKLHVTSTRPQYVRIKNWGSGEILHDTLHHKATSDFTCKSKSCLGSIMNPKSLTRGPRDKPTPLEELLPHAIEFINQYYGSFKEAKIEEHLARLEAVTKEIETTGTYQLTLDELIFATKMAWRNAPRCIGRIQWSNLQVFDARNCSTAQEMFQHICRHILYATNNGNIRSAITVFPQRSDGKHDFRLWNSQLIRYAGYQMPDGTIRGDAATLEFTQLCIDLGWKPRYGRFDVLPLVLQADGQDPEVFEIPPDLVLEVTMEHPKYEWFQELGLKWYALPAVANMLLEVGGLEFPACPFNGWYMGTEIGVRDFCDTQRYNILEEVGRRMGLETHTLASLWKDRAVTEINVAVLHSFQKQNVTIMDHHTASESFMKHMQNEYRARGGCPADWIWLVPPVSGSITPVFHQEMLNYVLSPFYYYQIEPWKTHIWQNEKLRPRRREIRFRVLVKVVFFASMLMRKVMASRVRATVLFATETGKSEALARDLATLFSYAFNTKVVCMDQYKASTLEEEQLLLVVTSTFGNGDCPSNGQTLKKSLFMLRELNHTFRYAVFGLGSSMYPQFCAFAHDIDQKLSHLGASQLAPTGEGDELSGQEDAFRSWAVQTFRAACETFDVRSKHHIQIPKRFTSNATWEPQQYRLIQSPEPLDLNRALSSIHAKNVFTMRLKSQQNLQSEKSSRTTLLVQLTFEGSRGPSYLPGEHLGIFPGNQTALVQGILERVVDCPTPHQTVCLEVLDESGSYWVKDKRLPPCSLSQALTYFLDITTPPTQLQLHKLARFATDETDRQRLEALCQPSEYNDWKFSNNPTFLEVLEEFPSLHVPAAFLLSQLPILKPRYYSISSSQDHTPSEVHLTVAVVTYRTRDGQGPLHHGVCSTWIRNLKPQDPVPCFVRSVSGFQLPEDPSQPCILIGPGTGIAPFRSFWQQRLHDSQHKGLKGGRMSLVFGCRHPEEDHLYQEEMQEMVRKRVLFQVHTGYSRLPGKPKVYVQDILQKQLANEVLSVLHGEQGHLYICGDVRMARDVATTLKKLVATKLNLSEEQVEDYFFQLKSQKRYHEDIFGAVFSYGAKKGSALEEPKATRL
The test is described as follows: Inhibition of iNOS induction in mouse RAW264.7 cells assessed as NO production. Summed up:
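RAW 264.7 cells seeded at 8 × 10⁴ per well in DMEM/10% FBS and grown 2 days. Then exposed to LPS with compound or DMSO for 20 h. Supernatant nitrite measured by Griess reaction (sulfanilamide/NED) at 550 nm minus 620 nm background, quantified against a sodium nitrite standard curve. At least four experiments in triplicate.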
What is called IC50 is the point on the concentration scale where inhibition reaches its midpoint. With `COc1cc(C=CC(=O)CC(=O)C=Cc2ccc(O)c(OC)c2)ccc1O`, the IC50 worked out at 0.8 µM.
Take `CC(C)(C)C1=NN(c2cccc(Cl)c2)C(c2ccc(F)c(O)c2)C1` (stereo not given): the IC50 was 4.6 µM.
Next, `CC(C)(C)C1=NN(c2ccc(Cl)cc2)C(c2ccc(O)cc2)C1` (stereo not given): 7.5 µM; `Oc1ccc(C2CC(c3cccs3)=NN2c2ccc(Br)cc2)cc1` (stereo not given): 3.4 µM; `Oc1ccc(C2CC(c3cccs3)=NN2c2ccc(C(F)(F)F)cc2)cc1` (stereo not given): 2.4 µM.

Values taken from BindingDB's records for doi:10.1021/jm500521n (Saarland University, 2014).
